Laboratory results taken from ChEMBL document CHEMBL1149770, “Synthesis and antimicrobial studies of novel dichlorofluorophenyl containing aminotriazolothiadiazines” (2008).
In brackets after ≈: the same amount, converted by molar mass.

Key:
Staphylococcus aureus [1] = experiment: Antibacterial activity against Staphylococcus aureus ATCC 25923 after 24 hrs by broth dilution technique; assay type: functional; settings: ATCC 25923, 24 h
Outline: (§1)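 MIC by broth dilution in nutrient broth with logarithmic serial twofold dilutions of compound. Inoculum approx. 5×10^5 c.f.u actively dividing bacteria. Incubated 24 h at 37 °C, growth monitored visually and spectrophotometrically. MIC taken as the lowest concentration (highest dilution) arresting growth. Ciprofloxacin reference.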

Staphylococcus aureus [2] = experiment: Antibacterial activity against Staphylococcus aureus ATCC 25923 assessed as inhibition zone diameter after 24 hrs […]; assay type: functional
Outline: (§2)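 Disc diffusion on nutrient agar. Inoculum 1-2 × 10^7 c.f.u/ml (0.5 McFarland) spread over the plate surface. Sterile 6.25 mm filter-paper discs soaked in a known concentration of compound. Solvent and growth controls included. Plates incubated inverted 24 h at 37 °C, then inhibition zone diameter measured in mm. Ciprofloxacin reference.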

Escherichia coli = experiment: Antibacterial activity against Escherichia coli ATCC 25922 after 24 hrs by broth dilution technique; assay type: functional; settings: ATCC 25922, 24 h; outline: as §1
Pseudomonas aeruginosa [3] = experiment: Antibacterial activity against Pseudomonas aeruginosa ATCC 27853 after 24 hrs by broth dilution technique; assay type: functional; settings: ATCC 27853, 24 h; outline: as §1
Pseudomonas aeruginosa [4] = experiment: Antibacterial activity against Pseudomonas aeruginosa ATCC 27853 assessed as inhibition zone diameter after 24 hrs […]; assay type: functional; outline: as §2
Klebsiella pneumoniae [5] = experiment: Antibacterial activity against Klebsiella pneumoniae after 24 hrs by broth dilution technique; assay type: functional; outline: as §1
Klebsiella pneumoniae [6] = experiment: Antibacterial activity against Klebsiella pneumoniae assessed as inhibition zone diameter after 24 hrs […]; assay type: functional; outline: as §2
Streptococcus pyogenes [7] = experiment: Antibacterial activity against Streptococcus pyogenes after 24 hrs by broth dilution technique; assay type: functional; outline: as §1
Candida albicans [8] = experiment: Antifungal activity against Candida albicans after 48 hrs […]; assay type: functional
Candida albicans [9] = experiment: Antifungal activity against Candida albicans assessed as inhibition zone diameter […] by agar dilution method; assay type: functional
Outline: (§3)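 Compounds in DMSO placed in punched wells on Sabouraud agar (peptone, glucose, agar, pH 5.7) lawned with saline spore suspension. Plates pre-dried 1 h at 37 °C. Controls in triplicate, incubation at 37 °C for 3-4 days, then inhibition zone diameter read in mm. Amphotericin B reference.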

Aspergillus flavus [10] = experiment: Antifungal activity against Aspergillus flavus after 48 hrs […]; assay type: functional
Aspergillus flavus [11] = experiment: Antifungal activity against Aspergillus flavus assessed as inhibition zone diameter […] by agar dilution method; assay type: functional; outline: as §3
Aspergillus fumigatus [12] = experiment: Antifungal activity against Aspergillus fumigatus after 48 hrs […]; assay type: functional
Aspergillus fumigatus [13] = experiment: Antifungal activity against Aspergillus fumigatus assessed as inhibition zone diameter […] by agar dilution method; assay type: functional; outline: as §3
[14] = test system: Trichophyton mentagrophytes; experiment: Antifungal activity against Trichophyton mentagrophytes after 48 hrs […]; assay type: functional
[15] = test system: Trichophyton mentagrophytes; experiment: Antifungal activity against Trichophyton mentagrophytes assessed as inhibition zone diameter […] by agar dilution method; assay type: functional; outline: as §3
Talaromyces marneffei [16] = experiment: Antifungal activity against Penicillium marneffei after 48 hrs […]; assay type: functional
Talaromyces marneffei [17] = experiment: Antifungal activity against Penicillium marneffei assessed as inhibition zone diameter […] by agar dilution method; assay type: functional; outline: as §3
Streptococcus pyogenes [18] = experiment: Antibacterial activity against Streptococcus pyogenes assessed as inhibition zone diameter after 24 hrs by disc diffusion method

Nn1c(SCC(=O)Nc2ccc(F)cc2)nnc1-c1cc(F)c(Cl)cc1Cl was tested, and the MIC (Staphylococcus aureus [1]) was 6.25 µg/mL (≈ 14.5 µM), the “inhibition zone (IZ)” value (Staphylococcus aureus [2]) was 23 mm and the MIC (Escherichia coli) was 6.25 µg/mL (≈ 14.5 µM). For the same molecule, the MIC (Pseudomonas aeruginosa [3]) was 6.25 µg/mL (≈ 14.5 µM), the “inhibition zone (IZ)” value (Pseudomonas aeruginosa [4]) was 30 mm and the MIC (Klebsiella pneumoniae [5]) was 6.25 µg/mL (≈ 14.5 µM). The “inhibition zone (IZ)” value (Klebsiella pneumoniae [6]) was 21 mm, the MIC (Streptococcus pyogenes [7]) was 6.25 µg/mL (≈ 14.5 µM) and the MIC (Candida albicans [8]) was 6.25 µg/mL (≈ 14.5 µM). The “inhibition zone (IZ)” value (Candida albicans [9]) was 19 mm, the MIC (Aspergillus flavus [10]) was 6.25 µg/mL (≈ 14.5 µM) and the “inhibition zone (IZ)” value (Aspergillus flavus [11]) was 21 mm. The MIC (Aspergillus fumigatus [12]) was 6.25 µg/mL (≈ 14.5 µM), the “inhibition zone (IZ)” value (Aspergillus fumigatus [13]) was 19 mm and the MIC [14] was 6.25 µg/mL (≈ 14.5 µM). For the same molecule, the “inhibition zone (IZ)” value [15] was 17 mm, the MIC (Talaromyces marneffei [16]) was 6.25 µg/mL (≈ 14.5 µM) and the “inhibition zone (IZ)” value (Talaromyces marneffei [17]) was 24 mm. For the same molecule, the “inhibition zone (IZ)” value (Streptococcus pyogenes [18]) was 22 mm.
